The record followed here is ChEMBL document CHEMBL1138753, “Synthesis and biological activity of analogues of the antimicrotubule agent N,beta,beta-trimethyl-L-phenylalanyl-N(1)-[(1S,2E)-3-carboxy-1-isopropylbut-2-enyl]- N(1),3-dimethyl-L-valinamide (HTI-286)” (J Med Chem, 2004).

The target of assay [1] is T1, Tubulin beta-1 chain (Homo sapiens, UniProt Q9H4B7). Nature of the assay: Percent inhibition of tubulin polymerization at 0.3 uM concentration. The class given is functional.
A further assay concerns LOX IMVI. Briefly: Inhibitory concentration against Lox melanoma cells. The class given is functional, cell-based. The note with it: Homo sapiens. The method in brief:
(§1)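 Cytotoxicity panel covered tumor lines differing in P-glycoprotein expression. Lox melanoma and KM20 have none; NCI-H1299, HCT-15 and S1 express it. Result is the average IC50 (nM) ± SEM.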

A short description of assay [2]: Concentration required to inhibit tumor cell growth in KB-3-1 cells. The settings on record: Homo sapiens, KB 3-1. The class given is functional, cell-based, Homo sapiens. Put shortly: (§2)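 Cytotoxicity was measured in paclitaxel-sensitive KB-3-1 cells and in KB-8-5 and KB-V1 cells, which express moderate and high P-glycoprotein respectively. Result is the average IC50 (nM) ± SEM; SEM is omitted where it is below 10% of the average.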

Assay [3] concerns KB. Nature of the assay: Concentration required to inhibit tumor cell growth in KB-8-5 cells. The settings on record: Homo sapiens, KB. The class given is functional, cell-based, Homo sapiens. Put shortly: as §2
In a further assay the test system is NCI-H1299. Nature of the assay: Inhibitory concentration against NCI-H1299 cells was evaluated. The format is functional, cell-based. The settings on record: Homo sapiens. Put shortly:
as §1

The subject of assay [4] is KB. Briefly: Concentration required to inhibit tumor cell growth in KB-V1 cells. The format is functional, cell-based. The note with it: Homo sapiens. Put shortly: as §2
In another assay the test system is HCT-15. Nature of the assay: Inhibitory concentration against HCT-15 cells was evaluated. The class given is functional, cell-based. The settings on record: Homo sapiens. The method in brief:
as §1

The target of assay [5] is T1, Tubulin beta-1 chain. Briefly: Binding affinity towards tubulin; e = no evidence for binding.
Assay [6] can be described thus: Inhibitory concentration against S1 cells was evaluated. The class given is functional, cell-based. Put shortly:
as §1

Assay [7] concerns the target T1, Tubulin beta-1 chain. Nature of the assay: Binding affinity towards tubulin.
The test system of assay [8] is Mus musculus. Briefly: Minimum effective dose was evaluated in lox melanoma human tumor graft model in athymic mice when administered intravenously. The note with it: iv, read-out: MED.
Assay [9] concerns Mus musculus. Briefly: Minimum tolerated dose was evaluated in lox melanoma human tumor graft model in athymic mice when administered intravenously.
Assay [10] concerns the target T1, Tubulin beta-1 chain. Briefly: Binding affinity towards tubulin; d = weak binding.
Assay [11] can be described thus: Inhibitory concentration against KM20 cells was evaluated. The format is functional, cell-based, Homo sapiens. Put shortly: as §1
The subject of another assay is KB 3-1. Briefly: Inhibitory concentration against KB-3-1 cells was evaluated. The note with it: Homo sapiens. The class given is functional, cell-based. The method in brief: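 Cytotoxicity was measured in paclitaxel-sensitive KB-3-1 human carcinoma cells. The value is the average IC50 in nM ± SEM; where no SEM is given, it is under 10% of the average.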

Broadly, the inhibition is the percentage by which the read-out fell short of the control. What is called pIC50 is −log10 of the IC50, conventionally taken in molar units. A low value points to a high IC50. Broadly, the pKd is −log10 of the Kd, conventionally taken in molar units. Higher therefore signals a low Kd. In general, MTD refers to the highest dose tested that stayed within the study's limit of toxicity.

pIC50, pKd: −log10 of the molar value.

T1 sequence (Q9H4B7 whole entry): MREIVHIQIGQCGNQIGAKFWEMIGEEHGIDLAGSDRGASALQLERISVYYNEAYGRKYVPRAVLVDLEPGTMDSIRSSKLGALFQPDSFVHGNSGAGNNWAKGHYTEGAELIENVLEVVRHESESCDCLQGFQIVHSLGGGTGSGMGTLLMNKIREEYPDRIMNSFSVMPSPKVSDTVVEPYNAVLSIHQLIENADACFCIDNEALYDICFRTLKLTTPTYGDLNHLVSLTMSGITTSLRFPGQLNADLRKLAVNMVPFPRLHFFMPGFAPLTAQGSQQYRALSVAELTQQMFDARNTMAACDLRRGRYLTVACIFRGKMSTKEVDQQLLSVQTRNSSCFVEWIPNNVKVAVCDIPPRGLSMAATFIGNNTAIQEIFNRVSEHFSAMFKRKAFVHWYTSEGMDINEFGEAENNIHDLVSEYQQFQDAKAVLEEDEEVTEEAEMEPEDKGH

`C/C(=C\[C@H](C(C)C)N(C)C(=O)[C@@H](NC(=O)[C@@H](C)C(C)(C)c1ccccc1)C(C)(C)C)C(=O)O`: the inhibition against Tubulin beta-1 chain [1] worked out at 94%. The negative logarithm of the IC50 (pIC50) with LOX IMVI was 5.86; in assay [2] it was 6.25; with KB [3], 6.19; with NCI-H1299 it was 5.97; in the assay on KB [4], < 5.52; with HCT-15, 5.92. Moreover, the Kd entry on Tubulin beta-1 chain [5] is reported as “No evidence for binding”.

In turn, `CN[C@H](C(=O)N[C@H](C(=O)N(C)[C@H](/C=C(\C)C(=O)O)C(C)C)C(C)(C)C)C(C)(C)c1ccc(OC)cc1` registered an inhibition at Tubulin beta-1 chain [1] of 91%. Also, the negative-log IC50 (pIC50) is 8.14 in [6]; 8.96 in the assay with LOX IMVI; 8.85 in assay [2]; 8.39 with KB [3]; 8.00 in the assay on NCI-H1299; 6.84 in the assay on KB [4]. In the assay on HCT-15, this molecule had a pIC50 of 8.16. The molecule also showed a pKd on Tubulin beta-1 chain [7] of 6.15. For the same molecule, the minimal effective dose in the assay on Mus musculus [8] stood at 0.1 mg/kg. The maximum tolerated dose (MTD) in the assay with Mus musculus [9] worked out at 1.6 mg/kg.

`CN[C@@H](C(=O)N[C@H](C(=O)N(C)[C@H](/C=C(\C)C(=O)O)C(C)C)C(C)(C)C)C(C)(C)c1ccccc1` (single isomer, unassigned): the inhibition against Tubulin beta-1 chain [1] was 91%. Further, the negative logarithm of the IC50 (pIC50) with LOX IMVI was 7.43; in assay [2], 7.55; in the assay on KB [3], 7.41; in the assay on NCI-H1299 it was 7.10; with KB [4] it was 6.06; in the assay with HCT-15, 7.24. Besides, the Kd entry at Tubulin beta-1 chain [10] is given as “Weak binding”.

At Tubulin beta-1 chain [1], `CN[C@H](C(=O)N[C@H](C(=O)N(C)[C@H](/C=C(\C)C(=O)O)C(C)C)C(C)(C)C)C(C)(C)c1ccccc1` [TALTOBULIN] showed an inhibition of 88%. The negative logarithm of the IC50 (pIC50) in assay [6] was 8.43; with LOX IMVI, 8.85; with NCI-H1299, 8.17; in assay [11], 8.74; in the assay with KB [4] it was 7.11; in the assay on HCT-15, 8.38. This molecule showed a negative-log Kd (pKd) on Tubulin beta-1 chain [7] of 6.59. The minimal effective dose in the assay on Mus musculus [8] worked out at 0.2 mg/kg. In the assay on Mus musculus [9], this molecule gave an MTD of 1.6 mg/kg.

As to `CC(=O)O[C@H]1C(=O)[C@@]2(C)[C@H]([C@H](OC(=O)c3ccccc3)[C@]3(O)C[C@H](OC(=O)[C@H](O)[C@@H](NC(=O)c4ccccc4)c4ccccc4)C(C)=C1C3(C)C)[C@]1(OC(C)=O)CO[C@@H]1C[C@@H]2O` [PACLITAXEL], the pIC50 in assay [6] is 7.04; with LOX IMVI, 7.76; in the assay on NCI-H1299, 7.42; in assay [11] it was 8.05; with HCT-15, 6.36; with KB 3-1 it was 8.41.
